# Kir21 inh: blocks the mouse Kir2.1 inward-rectifier potassium channel; HEK293-Kir2.1, FluxOR thallium flux fluorescence; stronger effect = lower value; P35561; actives 0.85% (n = 310,000); B-score at 10 µM;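 active = fluorescence ratio B-score at or below minus 3 SD of library scores, with starting-brightness B-score within 2 SD, cut at about -4.2 in these data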;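 also: channel flux triggered by added potassium and thallium sulfate stimulus; B-score of peak minus minimum fluorescence over baseline after thallium stimulus; more negative B-score means stronger Kir2.1 block with less thallium influx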
# Target sequence (P35561 whole entry, looked up): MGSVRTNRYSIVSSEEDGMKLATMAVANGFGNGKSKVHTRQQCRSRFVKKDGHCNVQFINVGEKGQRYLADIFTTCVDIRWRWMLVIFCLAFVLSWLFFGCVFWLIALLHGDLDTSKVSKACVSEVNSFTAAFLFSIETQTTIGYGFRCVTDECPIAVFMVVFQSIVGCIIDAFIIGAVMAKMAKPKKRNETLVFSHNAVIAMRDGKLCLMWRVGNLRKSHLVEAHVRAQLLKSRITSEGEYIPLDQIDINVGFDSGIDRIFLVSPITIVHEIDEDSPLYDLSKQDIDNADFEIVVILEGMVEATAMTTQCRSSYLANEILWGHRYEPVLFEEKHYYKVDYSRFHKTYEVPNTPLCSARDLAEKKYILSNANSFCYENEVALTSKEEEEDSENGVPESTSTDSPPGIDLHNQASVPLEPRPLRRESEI
# RGS4 inh: inhibitors of human RGS4; P49798; AID 463165; HEK293 M3R/RGS4 inducible, Fluo-4 calcium flux; stronger effect = higher value; triggered by carbachol at its EC20; B-score at 10 µM; actives 0.45% (n = 310,000);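 active = B-score, a plate-corrected calcium signal, over three deviations above library mean, with baseline fluorescence within five deviations of library mean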;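 also: RGS4 expression induced by doxycycline in cells with stable M3 receptor; B-score is computed from the integrated fluorescence ratio over baseline after carbachol; higher B-score means a larger calcium signal and so more RGS4 inhibition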
# Target sequence (P49798 whole entry, looked up): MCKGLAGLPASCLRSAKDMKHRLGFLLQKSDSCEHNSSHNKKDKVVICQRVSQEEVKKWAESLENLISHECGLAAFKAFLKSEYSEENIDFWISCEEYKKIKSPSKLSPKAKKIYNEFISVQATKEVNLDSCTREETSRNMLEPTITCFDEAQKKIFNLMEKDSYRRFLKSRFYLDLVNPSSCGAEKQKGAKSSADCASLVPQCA
# MrgX1 ag: activates human MrgX1 receptor signaling | Q96LB2 | MrgX1-HEK293 cells, Fluo-4 calcium fluorescence, agonist mode; stronger effect = higher value | AID 588627 | actives 0.44% (n = 310,000) | B-score at 10 µM;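 active = calcium response B-score plate-corrected fluorescence ratio at least 3 library SD, with starting fluorescence B-score inside 5 SD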
#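 Test system: Stable human MrgX1 HEK293 cell line | Schedule: Overnight plating before 1 h dye loading | Read-out basis: Baseline-normalised fluorescence change ratio, B-scored | Detection: Kinetic calcium dye fluorescence, Fluo-4 NW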
# MrgX1 antagonist: antagonists of human MrgX1 receptor; actives 1.3% (n = 310,000); Q96LB2; AID 588676; B-score at 10 µM; MRGX1-HEK293 calcium flux, Fluo-4, BAM8-22 antagonism; stronger effect = lower value;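 active = calcium-response B-score plate-corrected more than 3 library SD below zero, starting fluorescence within 5 deviations, no agonist response on first addition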;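 also: peak minus trough fluorescence over baseline after final BAM8-22 challenge near maximal dose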
# MrgX1 allo act: allosterically activates human MrgX1 receptor signaling | actives 0.63% (n = 310,000) | MrgX1-HEK293, Fluo-4 calcium flux, FDSS; stronger effect = higher value | B-score at 10 µM | Q96LB2;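 active = plate-corrected calcium response at least 3 library SD above typical, normal starting fluorescence, not activating the receptor alone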;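 also: compound read alongside a low EC10 to EC30 dose of BAM8-22 agonist; peak minus trough fluorescence over baseline measured at the second addition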
# RGS4 pot: potentiators or activators of RGS4. HEK293 M3R/inducible RGS4, carbachol calcium flux Fluo4; stronger effect = lower value. actives 0.92% (n = 310,000). B-score at 10 µM;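 active = B-score of the integrated calcium signal more than 4 SD below the library mean, with starting fluorescence not abnormally high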;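 also: negative B-score means reduced calcium response which marks RGS4 activation or potentiation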
#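 System – HEK293 FlpIn-TREx cells, stable M3R, doxycycline-inducible RGS4 · Reagent – ECmax carbachol challenge · Times – compound preincubation 20 min at room temperature before agonist · Technique – Fluo4 fluorescence kinetic imaging of calcium · Measure – B score of integrated Fluo4 ratio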
# RGS4 block valid: RGS4 inhibitor validation | shares compounds with RGS4 inh | HEK293 M3R/RGS4, carbachol calcium Fluo-4 fluorescence; carbachol added at its EC20; 0 = buffer wells, 100 = carbachol control | calcium response, % at 10 µM | actives 65% (n = 1,700);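 active = duplicate-averaged calcium response above the buffer-only control mean plus 5 SD of those controls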;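 also: integrated fluorescence ratio F max minus min over baseline F0; higher response in RGS4-induced cells means RGS4 inhibition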
# M3R Ca ctr: checks RGS4 inhibitor effects in non-induced HEK293 M3R cells | shares compounds with RGS4 inh | carbachol calcium Fluo-4; submaximal (EC20) carbachol stimulus; buffer wells 0%, carbachol control wells 100% | activity (percent), % at 10 µM | actives 20% (n = 1,900) | AID 493000; call rule not given here;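 also: RGS4 induction absent so cells express M3R without RGS4; higher means more calcium signal and flags a non-specific hit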
# RGS4 inh ctr2: second RGS4 inhibitor counter-screen in uninduced cells lacking carbachol. shares compounds with RGS4 inh. HEK293 M3R/RGS4 non-induced, Fluo-4 calcium, no carbachol; normalised: buffer wells 0%, carbachol wells 100%. calcium response (agonist-mode artifact), % at 10 µM. actives 22% (n = 1,900);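 active = duplicate-averaged calcium rise in uninduced cells above buffer wells' mean plus 5 SD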
# * marks the source's active call; other numbers are inactive results; i = inactive; · = no result given. An excerpt weighted towards active compounds, which were near 4.1% of everything screened.
SMILES,Kir21 inh,RGS4 inh,MrgX1 ag,MrgX1 antagonist,MrgX1 allo act,RGS4 pot,RGS4 block valid,M3R Ca ctr,RGS4 inh ctr2
COc1ccc(Nc2cc(Cl)nc(N)n2)cc1OC,0.28,6.1*,i,i,i,i,6.0%*,i,i
CC(=O)Nc1ccc2c(c1)nc(CCNC(=O)c1ccco1)n2C,0.25,i,i,i,i,i,i,i,i
CCCCCc1nc(-c2nonc2N)no1,-0.05,i,i,i,i,i,·,·,·
CNC(=O)/C(=C\c1cccc(Oc2ccccc2)c1)NC(=O)c1ccccc1,-1.1,i,i,i,i,i,·,·,·
O=C(Nc1c(Cl)cccc1Cl)c1cc(-c2ccco2)on1,1.2,i,i,i,i,i,·,·,·
COc1ccc(C(=O)CCS(=O)(=O)c2ccc(C)cc2)cc1OC,-2.2,29*,i,i,i,i,80%*,58%*,20%*
CCOc1cccc(CNc2ccc(O)cc2)c1OCc1ccc(Cl)cc1Cl,-0.05,i,i,i,i,i,·,·,·
O=C1NC(c2ccc(-c3ccccc3[N+](=O)[O-])o2)C(C(=O)c2ccccc2)C(O)(C(F)(F)F)N1 (stereo unspecified),0.48,i,i,i,i,i,i,i,i
Nc1n[nH]c(C2CC2)c1N=Nc1ccc(Cl)cc1,2.4,7*,i,i,i,i,6.5%*,i,i
C/C(=N\N=C(/N)SC1CC(=O)N(c2ccc(Cl)cc2)C1=O)c1cccs1 (stereo unspecified),1.2,8.7*,i,i,i,i,5.0%*,40%*,i
OCCNCCCOc1cc(Cl)ccc1Cl,0.2,i,i,i,i,i,·,·,·
COc1ccc(Nc2nc(N3CCCCC3)c3ccccc3n2)cc1,-1.1,i,i,i,i,i,·,·,·
N#Cc1c(Cl)c(Cl)c2nnc(-c3ccc(Br)cc3)n2c1Cl,0.06,6*,i,i,i,i,8.0%*,i,11%*
CCc1nnc(NC(=O)c2cc(-c3ccncc3)nc3ccccc23)s1,0.38,4.9*,i,i,i,i,18%*,i,i
CC(=O)Oc1ccc2ccccc2c1C(NC(=O)Cc1ccccc1)c1ccccc1 (stereo unspecified),-1.5,5.5*,i,i,i,i,14%*,30%*,i
CCOc1ccc2nc3c(cc2c1)CN(CCOC)C(=NC)S3,0.47,i,i,i,i,i,·,·,·
Cc1sc(NC(=O)c2cc(-c3ccccc3)nc3ccccc23)c(C(N)=O)c1C,-3.1,i,i,i,i,i,·,i,i
N#CC1=C(N)Oc2cc3ccccc3cc2C1c1cccnc1 (stereo unspecified),0.1,i,i,i,i,i,·,·,·
Cc1ccc2[nH]c(CCN(C)C)c(CC#N)c2c1,-1.2,i,i,i,i,i,·,·,·
COc1cccc(NC(=O)NC2CCCCCCC2)c1,-0.01,18*,i,i,i,i,i,i,i
N/C(=N\OC(=O)/C=C/c1ccccc1)c1ccccn1,-0.64,i,i,i,i,i,·,·,·
CC(C)c1cc(C(=O)N/N=C/c2ccco2)n[nH]1,-0.16,i,i,i,i,i,·,·,·
COc1ccc(Nc2nc(N3CCOCC3)nc(N3CCOCC3)n2)c(OC)c1,-1.1,i,i,i,i,i,i,i,i
CNc1nc(-c2ccccc2)cc(C(F)(F)F)c1C#N,0.21,i,i,i,i,i,·,·,·
COC(=O)c1sc(NC(=O)CSc2nc3cccnc3n2C2CCCCC2)nc1C,-0.85,4.9*,i,i,i,i,9.5%*,i,i
SMILES,Kir21 inh,RGS4 inh,MrgX1 ag,MrgX1 antagonist,MrgX1 allo act,RGS4 pot,RGS4 block valid,M3R Ca ctr,RGS4 inh ctr2
Cc1ccc(N(C(=O)c2ccc(S(=O)(=O)N3CCCC3)cc2)C2C=CS(=O)(=O)C2)cc1 (stereo unspecified),-1.8,i,i,i,i,i,·,·,·
COC(=O)C1=C(CS(=O)(=O)c2ccc(C)cc2)NC(=O)NC1c1ccc(OC)c(OC)c1 (stereo unspecified),0.11,i,i,i,i,i,i,i,i
Cc1cc(C)c(NC(=O)COC(=O)C2CCN(c3ccc(C(F)(F)F)cn3)CC2)c(Cl)c1,0.89,i,i,i,i,i,·,·,·
O=C(Nc1ccc2c(c1)OCCO2)c1cccnc1Oc1ccccc1,-0.01,4.7*,i,i,i,i,5.5%*,i,i
O=C/C=C/c1coc2ccc3ccccc3c2c1=O,0.61,15*,i,i,i,i,13%*,36%*,i
CNS(=O)(=O)c1cccc(C(=O)OCC(=O)N2CCc3ccccc3C2)c1,-0.15,i,i,i,i,i,·,·,·
Cc1nn(-c2ccccc2)nc1CNC(=O)CC(C)(C)C,1.1,i,i,i,i,i,·,·,·
O=C(Oc1ccccc1)c1cccnc1Oc1ccccc1,1.7,5*,i,i,i,i,i,i,i
Cc1cccc2cc3c(N)c(C#N)sc3nc12,-2.2,i,i,i,i,i,·,·,·
CC(=N\Nc1ccccc1)/C(=N/O)C(=O)Nc1ccccc1,1.2,i,i,i,i,i,·,i,i

# Screening data deposited in PubChem by Johns Hopkins Ion Channel Center.
